Screening results (PubChem BioAssay)
Pf Dd2 growth: inhibitors of Plasmodium falciparum Dd2 growth; actives 2.3% (n = 94,000); P. falciparum Dd2 growth, SYBR Green, 72 h; hits give low values; activity change, % at 10 µM; AID 1159554; in the data active = activity change below about -80%; inconclusive = no clear call, values can overlap the other calls
GASC1 inh: blocks human GASC-1 (KDM4C) demethylase activity; GST-KDM4C 2-372, H3K9me3 peptide, LANCE TR-FRET; AID 720574; actives 0.15% (n = 96,000); Q9H3R0; inhibition, % at 12.5 µM;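 active = mean replicate inhibition above about 25%, with at least 55% of replicates also reaching it, limit read from the data, passing the limit was not always enough; inconclusive = only one of those two conditions met; inactive = neither condition met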
Target sequence (Q9H3R0 2-372 limits assumed): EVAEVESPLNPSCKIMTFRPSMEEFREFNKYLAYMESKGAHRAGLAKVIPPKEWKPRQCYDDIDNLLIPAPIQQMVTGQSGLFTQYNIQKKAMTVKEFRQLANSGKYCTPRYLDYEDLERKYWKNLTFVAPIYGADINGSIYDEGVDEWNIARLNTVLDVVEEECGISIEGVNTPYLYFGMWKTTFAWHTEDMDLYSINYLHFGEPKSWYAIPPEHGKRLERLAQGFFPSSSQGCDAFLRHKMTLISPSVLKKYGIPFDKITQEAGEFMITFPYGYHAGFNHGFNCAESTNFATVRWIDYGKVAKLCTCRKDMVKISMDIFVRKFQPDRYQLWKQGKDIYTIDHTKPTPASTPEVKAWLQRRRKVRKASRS
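Test system: N-terminal GST-fused human GASC-1 (KDM4C) fragment, residues 2-372; quantity: GASC-1 enzyme at 10 nM final in reaction; dosing: single dose; schedule: 30 min demethylation and 1 h detection at room temperature; signal: LANCE TR-FRET, excitation 340 nm, emissions 618 and 671 nm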
IDH1 R132H inh: IDH1 R132H (human) inhibition | O75874 | IDH1 R132H reductase, diaphorase/resazurin fluorescence, 60 min | inhibition, % at 10 µM | actives 0.18% (n = 70,000) | AID 624101; in the data active = inhibition above about 34%; inconclusive = no clear call, values can overlap the other calls; inactive = below about 11%
T cruzi growth-1: inhibitors of T. cruzi proliferation | T. cruzi beta-gal in NIH3T3, GalScreen luminescence, 90 h | inhibition, % at 8.34 µM | actives 5.9% (n = 77,000) | AID 624255;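 active = mean inhibition above about 93%, with at least 55% of replicates each passing it, limit read from the data, passing the limit was not always enough; inconclusive = only one of those two conditions holds; inactive = neither condition holds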
T cruzi growth-2: blocks T. cruzi growth in NIH3T3 host cells; T. cruzi beta-gal in NIH3T3, GalScreen luminescence, 90 h; shares compounds with T cruzi growth-1; inhibition, % at 8.35 µM; actives 72% (n = 5,600);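 active = mean replicate inhibition above about 95% and at least 55% of replicates individually reaching it, limit read from the data; inconclusive = only one of the two criteria is met; inactive = neither criterion is met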
T cruzi growth-3: blocks T. cruzi growth in NIH3T3 host cells. shares compounds with T cruzi growth-1. T. cruzi beta-gal in NIH3T3, GalScreen luminescence, 90 h. AID 651740. inhibition, % at 2.09 µM. actives 21% (n = 5,600);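 active = mean inhibition above about 95%, with at least 55% of replicates also reaching it, limit read from the data; inconclusive = meets just one of the two conditions; inactive = meets neither condition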
NIH3T3 tox: cytotoxicity in mouse NIH/3T3 fibroblasts | shares compounds with T cruzi growth-1 | NIH/3T3 viability, CellTiter-Glo ATP luminescence, 90 h | cytotoxicity (signal decrease), % at 8.35 µM | actives 14% (n = 5,600);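 active = mean signal decrease across replicates above about 35% based on untreated-well scatter, with enough replicates individually passing, limit read from the data; inconclusive = no rule stated though some were filed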
NIH3T3 tox 2: kills mouse NIH/3T3 fibroblasts | shares compounds with T cruzi growth-1 | NIH/3T3 viability, CellTiter-Glo ATP luminescence, 90 h | inhibition, % at 24.9 µM | actives 56% (n = 5,600);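 active = mean loss of cell viability signal at or above a set limit, and enough replicates individually reaching it; inconclusive = meets only the mean limit or only the replicate share; inactive = meets neither condition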
Hits are given with their value; . = inactive; ? = inconclusive; / = no result shown. A selection: hits, their analogues and other compounds. The true share with any hit is near 5.8%.

SMILES	Pf Dd2 growth	GASC1 inh	IDH1 R132H inh	T cruzi growth-1	T cruzi growth-2	T cruzi growth-3	NIH3T3 tox	NIH3T3 tox 2
C[C@@H]1CCCCO[C@@H](CN(C)S(=O)(=O)c2ccc(F)cc2)[C@@H](C)CN([C@@H](C)CO)C(=O)c2cc(NS(=O)(=O)c3ccc(Cl)cc3)ccc2O1	.	.	.	103	103	.	.	53
COc1ccc(S(=O)(=O)Nc2ccc3c(c2)C(=O)N([C@H](C)CO)C[C@@H](C)[C@@H](CN(C)Cc2ccc4c(c2)OCO4)OCCCC[C@H](C)O3)cc1	.	.	/	.	/	/	/	/
C[C@H]1CN([C@@H](C)CO)S(=O)(=O)c2ccc(C3=CCCCC3)cc2O[C@@H]1CN(C)S(=O)(=O)c1ccc(F)cc1	.	.	.	116.7	.	107.8	?	54.6
Cc1ccc(S(=O)(=O)Nc2ccc3c(c2)CC(=O)N([C@@H](C)CO)C[C@@H](C)[C@@H](CN(C)Cc2ccc4c(c2)OCO4)O3)cc1	.	.	.	.	/	/	/	/
CO[C@@H](CN(C)S(=O)(=O)c1ccc(Cl)cc1)[C@@H](C)CN([C@@H](C)CO)S(=O)(=O)c1cccc(Cl)c1	.	.	.	.	/	/	/	/
Cc1cc(OCC(=O)Nc2ccccc2-c2nc3ccccc3s2)ccc1Cl	/	/	.	/	/	/	/	/
CO[C@@H]1CN(C)C(=O)c2cc(NC(C)=O)ccc2OC[C@H](C)N(C(=O)CC2CC2)C[C@H]1C	.	.	.	.	/	/	/	/
C[C@@H]1CCCCO[C@H](CN(C)C(=O)Nc2ccc(F)cc2)[C@H](C)CN([C@H](C)CO)C(=O)c2cc(NC(=O)c3ccccc3)ccc2O1	?	.	/	?	101.8	.	.	.
CN(C)CC#Cc1ccc([C@@H]2[C@@H](CO)N3CCCCN(C(=O)Nc4ccc(F)cc4)C[C@@H]23)cc1	.	.	/	?	106.2	.	.	?
C[C@@H]1CN([C@@H](C)CO)C(=O)c2cc(C#CCN(C)C)cnc2O[C@H]1CN(C)S(=O)(=O)c1ccccc1	.	.	.	97	102	.	.	.
Cc1noc(C)c1S(=O)(=O)N(C)C[C@H]1OCCCC[C@@H](C)Oc2ccc(NC(=O)Nc3ccc(C(F)(F)F)cc3)cc2C(=O)N([C@H](C)CO)C[C@@H]1C	.	.	.	109.5	108.0	101.9	.	31.8
Cc1cccc(-c2ccc([C@@H]3[C@@H](CO)N4CCCCN(C(=O)c5cccnc5)C[C@@H]34)cc2)c1	.	.	/	100.1	.	.	.	.
COCC(=O)Nc1ccc2c(c1)[C@H]1C[C@H](CC(=O)NCc3ccccc3OC)O[C@@H](CO)[C@H]1O2	.	.	.	100.7	.	.	.	.
CS(=O)(=O)N1[C@H](C#N)[C@H](c2ccccc2-c2ccccc2)[C@@H]1CO	.	.	/	/	/	/	/	/
C/C=C/c1ccc2c(c1)O[C@H](CN(C)Cc1ccncc1)[C@@H](C)CN([C@@H](C)CO)S2(=O)=O	.	.	.	109	109	102	.	28
Cc1ccc(-c2nnc(SCC(=O)Nc3ccc(Br)c(C)c3)n2C)cc1	/	/	.	/	/	/	/	/
CCCC#Cc1ccc([C@H]2[C@@H](CO)N3CCCCN(Cc4ccncc4)C[C@@H]23)cc1	.	.	/	114.7	100.8	.	?	70.8
C[C@@H]1CN([C@@H](C)CO)S(=O)(=O)c2ccc(C#Cc3cccc(F)c3)cc2O[C@H]1CN(C)S(=O)(=O)c1ccccc1F	.	.	.	112	110	?	.	34
CCN(CC(=O)Nc1cccc(C(F)(F)F)c1)S(=O)(=O)c1ccc(C)cc1	/	/	.	/	/	/	/	/
CCCC#Cc1ccc2c(c1)O[C@H](CN(C)S(=O)(=O)c1cccc(OC)c1)[C@H](C)CN([C@@H](C)CO)S2(=O)=O	.	.	.	/	/	/	/	/
CC(C)C#Cc1ccc2c(c1)O[C@H](CN(C)Cc1ccncc1)[C@H](C)CN([C@H](C)CO)S2(=O)=O	.	.	.	101	99	.	?	50
Cc1ccc(Cl)cc1NC(=O)C(C)n1nc(C)c([N+](=O)[O-])c1C (stereo not given)	/	/	.	/	/	/	/	/
N#C[C@@H]1[C@@H](c2ccc(C#Cc3cccnc3)cc2)[C@@H](CO)N1C(=O)C1CCCCC1	.	.	/	102.6	.	.	.	.
CC(C)C(=O)Nc1ccc2c(c1)C(=O)N(C)[C@@H]1CC[C@@H](CC(=O)NCc3ccc(F)cc3)O[C@@H]1CO2	.	.	/	96.0	.	.	.	.
O=C(Nc1ccccc1)N1CCCCN2[C@H](CO)[C@H](c3ccc(C4=CCCCC4)cc3)[C@@H]2C1	.	.	/	?	115	.	.	94
SMILES	Pf Dd2 growth	GASC1 inh	IDH1 R132H inh	T cruzi growth-1	T cruzi growth-2	T cruzi growth-3	NIH3T3 tox	NIH3T3 tox 2
C[C@H]1CN([C@@H](C)CO)S(=O)(=O)c2ccc(C#CC3CC3)cc2O[C@H]1CN(C)C(=O)Cc1ccncc1	.	.	.	.	/	/	/	/
Cc1ccc(S(=O)(=O)N(C)C[C@@H]2OCCCC[C@H](C)Oc3ccc(NS(=O)(=O)c4cccs4)cc3C(=O)N([C@H](C)CO)C[C@H]2C)cc1	.	.	.	117.7	105.0	.	.	.
O=C(C[C@H]1C=C[C@@H](NC(=O)C2CC2)[C@@H](CO)O1)Nc1nccs1	.	.	.	121	.	.	.	.
C[C@@H]1CN([C@@H](C)CO)C(=O)c2cc(NC(=O)NC3CCCCC3)ccc2O[C@H]1CN(C)Cc1ccc(Cl)c(Cl)c1	.	.	.	?	111	.	.	.
COc1ccc(S(=O)(=O)N(C)C[C@H]2OCCCC[C@H](C)Oc3ccc(NS(=O)(=O)c4ccc(Cl)cc4)cc3C(=O)N([C@@H](C)CO)C[C@@H]2C)cc1	.	.	/	/	/	/	/	/
O=C(CN1CCOCC1)N1CCCCN2[C@H](C1)[C@H](c1ccc(C#Cc3ccccc3F)cc1)[C@@H]2CO	.	.	/	107	.	.	.	89
COc1ccc(C#Cc2ccc([C@@H]3[C@H]4CN(S(=O)(=O)c5ccccc5)CCCCN4[C@H]3CO)cc2)cc1	.	.	/	.	/	/	/	/
C[C@@H]1CCCCO[C@@H](CN(C)Cc2ccc3c(c2)OCO3)[C@@H](C)CN([C@@H](C)CO)C(=O)c2cc(NS(=O)(=O)c3ccc(F)cc3)ccc2O1	.	.	/	114.6	101.8	.	.	93.6
Cc1ccc(-c2ccc([C@@H]3[C@@H](CO)N4CCCCN(C(=O)c5ccc(F)cc5)C[C@H]34)cc2)cc1	.	.	/	104.3	107.7	.	.	103.7
